Experimental data reported in ChEMBL document CHEMBL1759862, “Tricyclic compounds containing nonenolizable cyano enones. A novel class of highly potent anti-inflammatory and cytoprotective agents” (J Med Chem, 2011).
“And” between values parts separate entries of the source, which are not always exact repeats. Equal entries are not always repeated. The source made the active and inactive calls. The calls are words filed in the database; no cut-off is given here.

Columns and labels:
Rattus norvegicus [1] = assay: Toxicity in F344 rat assessed as growth rate at 0.3 to 60 umol administered via gavage; assay type: organism-based; settings: in vivo, po
Method in brief: (§1)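 Tolerability was checked in rats in the aflatoxin B1 short-term hepatic tumorigenesis study, dosed at 0.3 to 60 μmol/kg. Growth rate and final body weight were compared with controls not given AFB1.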

Stomach = assay: Induction of HO-1 expression in CD-1 mouse stomach at 1 umol administered via gavage measured after 6 hrs by Western blotting; assay type: functional, tissue-based
Method in brief: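 Male CD-1 mice, three per group, received 1 μmol of compound in DMSO by gavage. Stomachs were harvested 6 h later, and HO-1 was detected by Western blot of tissue.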

Liver [2] = assay: Induction of HO-1 expression in CD-1 mouse liver at 1 umol administered via gavage measured after 6 hrs by Western blotting; assay type: functional, tissue-based
Liver [3] = assay: Antitumor activity against aflatoxin B1-induced tumorigenesis in F344 rat liver assessed as reduction in tumor burden at 10 umol/kg administered via gavage relative to control; assay type: functional; set-up: scale not given: the % may be the effect or the level left
Method in brief: (§2)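 Short-term rat model of liver tumorigenesis induced with aflatoxin B1. Test agent was given at 0.3 to 60 μmol/kg. Preneoplastic foci were scored in liver, and tumor burden was expressed against the AFB1-treated positive control group.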

Rattus norvegicus [4] = assay: Toxicity in F344 rat assessed as effect on body weight at 0.3 to 60 umol administered via gavage; assay type: organism-based; settings: in vivo, po; method in brief: as §1
[5] = biological target: NAD(P)H dehydrogenase [quinone] 1 (Mus musculus) (UniProt Q64669); assay: Induction of NQO1 activity in mouse Hepa-1c1c7 cells after 48 hrs; assay type: cell-based
Sequence of NAD(P)H dehydrogenase [quinone] 1 (Mus musculus) (Q64669 whole entry): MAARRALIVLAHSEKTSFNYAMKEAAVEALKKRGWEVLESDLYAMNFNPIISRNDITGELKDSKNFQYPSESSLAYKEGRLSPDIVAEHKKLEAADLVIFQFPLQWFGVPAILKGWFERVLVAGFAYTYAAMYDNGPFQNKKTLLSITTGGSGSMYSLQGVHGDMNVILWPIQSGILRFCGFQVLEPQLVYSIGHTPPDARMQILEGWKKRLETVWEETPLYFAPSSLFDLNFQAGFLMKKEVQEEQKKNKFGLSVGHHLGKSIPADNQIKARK

RAW264.7 [6] = assay: Antiinflammatory activity in mouse RAW264.7 cells assessed as inhibition of IFN-gamma induced NO production after 24 hrs by Griess reaction; assay type: functional, cell-based
Method in brief: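 RAW 264.7 cells exposed to serial concentrations of compound together with IFN-γ (10 ng/mL) for 24 h; NO in supernatants quantified by Griess reaction. IC50 tested over 0.1 pM to 10 μM in 10-fold steps; values averaged from two separate experiments.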

RAW264.7 [7] = assay: Induction of HO-1 expression in mouse RAW264.7 cells at 10 nM after 6 hrs by Western blotting; assay type: functional, cell-based
Method in brief: (§3)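 RAW 264.7 macrophages were exposed to compound at 10–100 nM for 6 h. HO-1 protein was detected by Western blot of total cell lysates.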

RAW264.7 [8] = assay: Induction of HO-1 expression in mouse RAW264.7 cells at 100 nM after 6 hrs by Western blotting; assay type: functional, cell-based; method in brief: as §3
Macrophage [9] = assay: Ratio of CDDO IC50 to compound IC50 for inhibition of IFN-gamma induced NO production in mouse macrophages; assay type: functional
Liver [10] = assay: Antitumor activity against aflatoxin B1-induced tumorigenesis in F344 rat liver assessed as reduction in tumor burden at 0.3 umol/kg administered via gavage relative to control; assay type: functional; set-up: scale not given: the % may be the effect or the level left; method in brief: as §2
RAW264.7 [11] = assay: Ratio of CDDO IC50 to compound IC50 for inhibition of IFN-gamma induced NO production in mouse RAW264.7 cells; assay type: functional
Method in brief: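 RAW 264.7 cells were co-treated with compound (0.1 pM to 10 μM, 10-fold dilutions) and IFN-γ 10 ng/mL for 24 h. Nitric oxide in supernatants was measured by the Griess reaction. IC50 is the mean of two separate experiments, and the ratio is taken against CDDO's IC50.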

[12] = Antiinflammatory activity in CD-1 mouse Macrophage assessed as inhibition of IFN-gamma induced NO production after 48 hrs by Griess reaction; assay type: functional, cell-based
RAW264.7 [13] = assay: Induction of HO-1 expression in mouse RAW264.7 cells at 300 nM after 6 hrs by Western blotting; assay type: functional, cell-based
Method in brief: (§4)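 RAW cells treated with compound for 6 h (30–300 nM range); HO-1 detected in total cell lysates by Western blot.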

RAW264.7 [14] = assay: Inhibition of IFN-gamma induced iNOS expression in mouse RAW264.7 cells at 30 nM after 24 hrs by Western blotting; assay type: functional, cell-based
Liver [15] = assay: Antitumor activity against aflatoxin B1-induced tumorigenesis in F344 rat liver assessed as inhibition of preneoplastic foci formation administered via gavage; assay type: functional, tissue-based; method in brief: as §2
Liver [16] = assay: Antitumor activity against aflatoxin B1-induced tumorigenesis in F344 rat liver assessed as reduction in tumor burden at 60 umol/kg administered via gavage; assay type: functional, tissue-based; method in brief: as §2
Liver [17] = assay: Antitumor activity against aflatoxin B1-induced tumorigenesis in F344 rat liver assessed as reduction in tumor burden at 30 umol/kg administered via gavage; assay type: functional, tissue-based; method in brief: as §2
RAW264.7 [18] = assay: Induction of HO-1 expression in mouse RAW264.7 cells at 30 nM after 6 hrs by Western blotting; assay type: functional, cell-based; method in brief: as §4
RAW264.7 [19] = assay: Inhibition of IFN-gamma induced iNOS expression in mouse RAW264.7 cells at 300 nM after 24 hrs by Western blotting; assay type: functional, cell-based
Macrophage [20] = assay: Antiinflammatory activity in CD-1 mouse Macrophage assessed as inhibition of IFN-gamma induced NO production after 48 hrs by Griess reaction in presence of glucocorticoid antagonist mifepristone; assay type: functional, cell-based
[21] = Cytotoxicity against CD-1 mouse macrophages at 10 uM; assay type: cell-based; settings: macrophage

SMILES | Activity (Stomach) | Activity (Liver [2]) | CD [5] [nM] | IC50 (RAW264.7 [6]; Mus musculus, RAW264.7, 24 h) [nM] | Activity (RAW264.7 [7]) | Activity (RAW264.7 [8]) | Activity (RAW264.7 [13]) | further results
CC1(C)CC[C@]2(C(=O)n3ccnc3)CC[C@]3(C)[C@H](C(=O)C=C4[C@@]5(C)C=C(C#N)C(=O)C(C)(C)[C@@H]5CC[C@]43C)[C@@H]2C1 | Active | Active | 3.3 | 1 | – | – | – | Activity (Rattus norvegicus [1]): Non-toxic; Activity (Liver [3]): 99%; Activity (Rattus norvegicus [4]): Non-toxic
C#C[C@@]12C=C(C#N)C(=O)C=C1[C@]1(C)C=C(C#N)C(=O)C(C)(C)[C@H]1CC2 | – | – | 0.9 | 1 | Active | Active | – | –
CC1(C)C(=O)C(C#N)=C[C@@]2(C)C3=CC(=O)C(C#N)=C[C@@]3(C#C[Si](C)(C)C)CC[C@H]12 | – | – | 2.3 | 2 | Active | Active | – | –
C#C[C@]12C=C(C#N)C(=O)C=C1[C@@]1(C)C=C(C#N)C(=O)C(C)(C)[C@@H]1CC2 (racemic) [listing 1 of 2 here] | – | – | – | – | – | – | – | Ratio (Macrophage [9]): 80; Activity (Liver [10]): 90%; Activity (Rattus norvegicus [1]): Non-toxic; Ratio (RAW264.7 [11]): 20; Activity (Liver [3]): 99%; Activity (Rattus norvegicus [4]): Non-toxic; IC50 (RAW264.7 [6]; raw264.7): 1 nM; IC50 ([12]; Mus musculus, CD-1, Macrophage, 48 h): 0.056 nM
C#C[C@]12C=C(C#N)C(=O)C=C1[C@@]1(C)C=C(C#N)C(=O)C(C)(C)[C@@H]1CC2 (racemic) [listing 2 of 2 here] | Active | – | 0.9 | – | Active | Active | Active | inhibition (RAW264.7 [14]): Active; inhibition (Liver [15]): Dose-dependent effect; Activity (Liver [16]): Active; Activity (Liver [17]): Active; Activity (RAW264.7 [18]): Active
CC1(C)C(=O)C(C#N)=C[C@]2(C)C3=CC(=O)C(C#N)=C[C@]3(C#C[Si](C)(C)C)CC[C@@H]12 (racemic) | – | – | 3.5 | – | Active | Active | Active | inhibition (RAW264.7 [14]): Active; Activity (RAW264.7 [18]): Active
CC1(C)C(=O)C(C#N)=C[C@]2(C)C3=CC(=O)C(C#N)=C[C@]3(C)CC[C@@H]12 (racemic) | – | Active | 18 | – | – | – | Active | inhibition (RAW264.7 [19]): Active; inhibition (Macrophage [20]): Active
CC1(C)CC[C@]2(C(=O)O)CC[C@]3(C)[C@H](C(=O)C=C4[C@@]5(C)C=C(C#N)C(=O)C(C)(C)[C@@H]5CC[C@]43C)[C@@H]2C1 [BARDOXOLONE] | inactive | inactive | 2.3 | 17 | – | – | – | Activity [21]: Non-toxic; IC50 ([12]; macrophage): 4.3 nM and 0.5 nM
